# Screening data as filed in PubChem BioAssay.
# In the library only some 3.4% were active in any assay of this set; here they are far more common.
# m5-HT2A agonist: mouse HTR2A agonism via beta-arrestin recruitment | P35363 | CHO-K1 mHTR2A beta-arrestin complementation, luminescence; percent of 30 µM serotonin response | activation, % at 7.6 µM | hit rate 0.66% among 360,000 | AID 624169;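 active = activation above a run cutoff, the mean activation of all tested compounds plus 3 SD, cut at about 14% in these data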;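 also: 0% = plate median of compound wells and 100% = 30 µM serotonin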
# MC4R barr agon: activates human MC4R beta-arrestin recruitment; U2OS MC4R beta-arrestin complementation, luminescence; percent of melanotan II response, DMSO zero; activation, % at 8.9 µM; hit rate 0.98% among 360,000; AID 540308;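 active = activation above a per-plate cutoff, the mean activation of sample wells on that plate plus 3 SD, cut at about 8% in these data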
# Target sequence (P32245 whole entry, looked up): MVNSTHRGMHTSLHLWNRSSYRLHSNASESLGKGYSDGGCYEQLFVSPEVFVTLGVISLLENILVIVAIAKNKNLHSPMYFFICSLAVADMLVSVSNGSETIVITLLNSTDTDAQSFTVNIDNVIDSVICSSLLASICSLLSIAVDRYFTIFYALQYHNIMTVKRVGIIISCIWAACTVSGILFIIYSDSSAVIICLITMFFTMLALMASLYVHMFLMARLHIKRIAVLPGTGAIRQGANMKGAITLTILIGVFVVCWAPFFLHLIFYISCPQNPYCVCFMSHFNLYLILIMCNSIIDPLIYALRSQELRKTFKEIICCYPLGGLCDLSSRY
# MC4R antagonist: antagonists of human melanocortin 4 receptor (MC4R); MC4R-expressing cells, MTII-stimulated cAMP, LANCE TR-FRET; inhibition, % at 6.5 µM; hit rate 0.48% among 360,000;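 active = inhibition above its plate's cutoff, the mean of tested wells on that plate plus 3 SD, cut at about 29% in these data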;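 also: 0% = Melanotan II alone and 100% = Melanotan II plus saturating MCL0020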
#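 Test system: U2OS cells stably expressing human melanocortin 4 receptor (MC4R); also added: Melanotan II challenge; compound: 6.5 µM single dose; timing: 30-min compound preincubation, 1-h Melanotan II challenge, 1-h detection, room temperature; signal: Eu-cAMP/anti-cAMP TR-FRET, emission 671 nm; repeats: one well per compound, no replicates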
# ANO1 block: mouse TMEM16A channel inhibition, primary screen | HEK293 TMEM16A/YFP iodide influx fluorescence, ionomycin | normalized B-score (activity score, 25-100; higher = stronger inhibition) at 10 µM | hit rate 1.2% among 310,000 | AID 588511;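 active = ratio plate-corrected score three or more library SD toward inhibition, starting fluorescence score within five deviations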;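 also: score derived from kinetic fluorescence span divided by baseline fluorescence per well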
# ANO1 activ: activates or potentiates the mouse TMEM16A chloride channel; Q8BHY3; AID 623877; hit rate 0.3% among 340,000; HEK293 TMEM16A/YFP-H148Q/I152L, iodide quench fluorescence; stronger effect = lower value; B-score at 10 µM;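 active = fluorescence-ratio B-score plate-corrected deviation score at least 3 library SD below zero, with starting fluorescence score within 5 deviations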;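 also: channel opened by trigger with iodide after compound preincubation; score built on the fluorescence ratio of max minus min over baseline; more negative score means more quench and so TMEM16A activation or potentiation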
# MIN6 prolif: inducers of beta-cell replication in MIN6 cells; MIN6 cells proliferation, ATPlite luminescence, 48 h; cells starved in 0.2% serum; 100% = growth in 10% serum; proliferation, % at 10 µM; hit rate 0.29% among 330,000; AID 2380;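 active = compounds whose signal lies at least 3.5 SD above the mean of all wells on their plate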;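 also: 0% = DMSO-treated cells in low-serum medium and 100% = 10% serum control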
# TMEM16A reconf: reconfirmed blocker of mouse TMEM16A calcium-activated chloride channel | shares compounds with ANO1 block | HEK293 TMEM16A/YFP-H148Q, iodide quench fluorescence; ionomycin added to raise cell calcium | inhibition, % at 10 µM | hit rate 39% among 2,300 | AID 652189;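 active = mean duplicate percent inhibition, scaled so buffer wells are 0 and the reference blocker 100, over three buffer SD above buffer mean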
# TMEM16A Ca cntr: counter-screen for TMEM16A inhibitors: effect on calcium mobilization; hit rate 2% among 2,300; TMEM16A/YFP HEK293, Fluo4 calcium mobilization; calcium response (% of ionomycin), % at 10 µM; shares compounds with ANO1 block;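 active = duplicate-averaged calcium signal over 20% of the ionomycin maximum, relative to buffer baseline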;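 also: each well's signal is peak minus trough fluorescence divided by its pre-addition baseline; 0% = buffer wells and 100% = ionomycin wells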
# YFP-HEK293 quench: counter-screen for TMEM16A inhibitors: effect in parental YFP-HEK293 cells. shares compounds with ANO1 block. iodide YFP quench, ionomycin. YFP ratio F(max-min)/F0 at 10 µM. 2,300 tested, under 10 active;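 active = yellow fluorescent protein signal ratio exceeding the buffer control mean by over 5 SD of those controls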;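 also: ratio is mean of duplicate wells from kinetic YFP trace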
# ClC-1 rat inh: rat ClC-1 inhibition, TMEM16A specificity screen | shares compounds with ANO1 block | CHO ClC-1-YFP, iodide influx fluorescence quench; iodide control reads 0, buffer control 100 | ratio percent, % at 10 µM | 2,300 tested, under 10 active;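 active = duplicate-mean ratio percent above the mean of iodide-only control wells, which defines zero, plus 5 of their SD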;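 also: higher percent means stronger block of ClC-1 iodide influx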
# * marks the source's active call; other numbers are inactive results; i = inactive; . = no result shown.
SMILES,m5-HT2A agonist,MC4R barr agon,MC4R antagonist,ANO1 block,ANO1 activ,MIN6 prolif,TMEM16A reconf,TMEM16A Ca cntr,YFP-HEK293 quench,ClC-1 rat inh
CCOc1ccc(NS(=O)(=O)c2ccc(N)cc2)cc1,-3.5,-3.1,-2.7,i,i,-0.4,.,.,.,.
CN1/C(=C\C(=O)COC(=O)CNC(=O)c2ccc3ccccc3c2)C(C)(C)c2ccccc21,5.3,1.3,11.3,i,i,-5.9,29.5%*,i,-0.958,-15.5
CC1Cc2ccccc2N1C(=S)Nc1ccc(S(N)(=O)=O)cc1 (centres undefined),2.3,-1.7,-0.9,100*,i,-4.0,i,i,-0.864,-21.0
CC(C)C(NC(=O)c1ccc(F)cc1)C(=O)N1CCN(C(=O)c2ccco2)CC1 (centres undefined),-1.8,-0.1,-1.0,.,i,6.4,.,.,.,.
O=c1cc(-c2ccccc2)nc2c(-c3ccccc3)c(C(F)(F)F)[nH]n12,7.3,-1.8,1.3,100*,i,-4.3,58.0%*,i,-0.975,-9.5
CCOc1ccc(OCc2ccc(C(=O)N3N=C(C(F)F)CC3(O)C(F)F)o2)cc1 (centres undefined),1.9,8.2,3.2,25*,i,-4.4,i,i,-1.05,-14.5
Oc1ccccc1-c1nc(NCc2cccnc2)c2ccccc2n1,0.6,-3.2,-2.5,i,i,-3.2,.,.,.,.
O=C(COn1nnc2ccc(Cl)cc21)Nc1ccc(F)cc1,-4.5,4.0,9.5,i,i,-1.8,.,.,.,.
COc1cccc(NC(=O)c2ccc(S(=O)(=O)NCc3cccnc3)cc2)c1,-7.6,-2.1,2.2,100*,i,-2.5,i,i,-0.917,-6.0
O=C(/C=C/[C@H]1O[C@@H](n2ccc(=O)[nH]c2=O)[C@H](O)[C@@H]1O)NCc1ccccc1,4.9,.,.,.,.,.,.,.,.,.
CCOc1ccc(-c2c(=O)n(OCc3ccccn3)c3ccccc3[n+]2[O-])cc1,-3.1,-2.9,-7.0,25*,i,-2.6,i,i,-1.07,-3.5
Cc1ccc(-c2ccc(S(=O)(=O)N3CCN(C)CC3)cc2)cc1,-1.8,-1.6,-3.9,100*,i,-1.5,i,i,-0.847,-10.0
Nc1cc(C(F)(F)F)ccc1NCCc1ccccn1,0.3,-0.3,-3.8,i,i,0.4,.,.,.,.
COc1ccc(/C(O)=C/C(=O)C(=O)NNC(=O)C(O)(c2ccccc2)c2ccccc2)cc1,-1.2,-2.8,1.1,100*,-10.1*,-2.7,20.5%*,i,-1.4,0.0
O=P1(O)Cc2ccccc2-c2ccccc21,1.0,-0.8,1.8,.,i,.,.,.,.,.
c1ccc(Cn2ccc(-c3cnc(-c4ccccc4)s3)n2)cc1,7.2,0.3,13.0,100*,i,-1.8,45.0%*,i,-0.936,-11.0
C=CCn1c(NC(=O)c2ccccc2Cl)c(C#N)c2nc3ccccc3nc21,-1.3,-0.2,20.4,100*,i,-5.8,54.5%*,i,-0.881,-25.5
COc1ccc(Br)cc1/C(C)=N/NC1=NCCN1,-0.9,0.8,10.2,100*,i,1.9,19.5%*,i,-0.858,-10.0
COc1ccc(-n2cc(-c3ccccc3)[n+]3c2CCCCC3)cc1,6.7,-1.8,0.1,i,i,-5.2,.,.,.,.
